Data taken from ChEMBL document CHEMBL4414559, “Proanthocyanidin Dimers and Trimers from Vitis vinifera Provide Diverse Structural Motifs for the Evaluation of Dentin Biomodification” (J Nat Prod, 2019).
Active and inactive are the calls of the source. The calls are words filed in the database; no cut-off is given here.

How the values were obtained:
Dentine [1] = experiment: Induction of elasticity in human molar dentin assessed as fold change at 3.5 mg after 1 hr by flexural assay relative to untreated control; format: functional
Hathewaya histolytica = experiment: Inhibition of Clostridium histolyticum collagenase-induced degradation of human molar dentin assessed as reduction in at 3.5 mg after 1 hr followed by collagenase treatment and measured after 24 hrs relative to control
In short: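 Resistance to proteolytic biodegradation is measured gravimetrically as percent mass gain or loss of the dentin. This avoids colorimetric, fluorescence or UV detection.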

Dentine [2] = experiment: Induction of modification in human molar dentin assessed as sum of percentage of apparent modulus elasticity and percentage of collagen remaining after […] at 3.5 mg; format: functional, tissue-based
[3] = Stability in human molar dentin at 3.5 mg after 1 hr by flexural assay; format: ADME, tissue-based, Dentine; conditions: in vitro
Dentine [4] = experiment: Induction of elasticity in human molar dentin at 3.5 mg after 1 hr by flexural assay; format: functional, tissue-based
In short: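 Read-out is modulus of elasticity (MPa), measured mechanically on the dentin. This avoids colorimetric, fluorescence or UV detection.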

Row | inhibition (Hathewaya histolytica) | Stability [3] | Compound | fold change (FC) (Dentine [1]) | Activity (Dentine [2]) | Activity (Dentine [4])
1 | – | Stable | Oc1cc(O)c2c(c1)O[C@H](c1ccc(O)c(O)c1)[C@H](O)[C@H]2c1c(O)cc(O)c2c1O[C@H](c1ccc(O)c(O)c1)[C@H](O)C2 [PROCYANIDIN B2] | – | Active | inactive
2 | – | Stable | Oc1cc(O)c2c(c1)O[C@H](c1ccc(O)c(O)c1)[C@@H](O)[C@@H]2c1c(O)cc(O)c2c1O[C@H](c1ccc(O)c(O)c1)[C@@H](O)C2 | – | – | inactive
3 | – | Stable | Oc1cc(O)c2c(c1)O[C@H](c1ccc(O)c(O)c1)[C@H](O)[C@H]2c1c(O)cc(O)c2c1O[C@@H](c1ccc(O)c(O)c1)[C@H](O)C2 | – | – | inactive
4 | – | Stable | Oc1cc(O)c2c(c1)O[C@@H](c1ccc(O)c(O)c1)[C@H](O)[C@H]2c1c(O)cc(O)c2c1O[C@H](c1ccc(O)c(O)c1)[C@H](O)C2 | – | Active | inactive

Further lines, the molecule ahead of its results:

Row | Compound | inhibition (Hathewaya histolytica) | Stability [3] | fold change (FC) (Dentine [1]) | Activity (Dentine [2]) | Activity (Dentine [4])
5 | Oc1cc(O)c2c(c1)O[C@H](c1ccc(O)c(O)c1)[C@H](O)[C@H]2c1c(O)cc(O)c2c1O[C@H](c1ccc(O)c(O)c1)[C@H](O)[C@H]2c1c(O)cc(O)c2c1O[C@H](c1ccc(O)c(O)c1)[C@@H](O)C2 | 70 to 80% | Stable | 5 | Active | –
6 | Oc1cc(O)c2c(c1)O[C@H](c1ccc(O)c(O)c1)[C@H](O)[C@H]2c1c(O)cc(O)c2c1O[C@@H](c1ccc(O)c(O)c1)[C@@H](O)C2 | – | Stable | – | Active | inactive
7 | Oc1cc(O)c2c(c1)O[C@H](c1ccc(O)c(O)c1)[C@H](O)[C@H]2c1c(O)cc(O)c2c1O[C@H](c1ccc(O)c(O)c1)[C@@H](O)C2 [PROCYANIDIN B1] | – | Stable | – | – | inactive
8 | Oc1cc(O)c2c(c1)O[C@@H](c1ccc(O)c(O)c1)[C@H](O)[C@H]2c1c(O)cc(O)c2c1O[C@H](c1ccc(O)c(O)c1)[C@@H](O)C2 | – | Stable | – | Active | inactive
9 | Oc1cc(O)c2c(c1)O[C@H](c1ccc(O)c(O)c1)[C@H](O)[C@H]2c1c(O)cc(O)c2c1O[C@H](c1ccc(O)c(O)c1)[C@H](O)[C@H]2c1c(O)cc(O)c2c1O[C@@H](c1ccc(O)c(O)c1)[C@H](O)C2 | 70 to 80% | Stable | 5.5 | Active | –
